Broadly, the IC50 is the point on the concentration scale where inhibition reaches its midpoint.

Experiment [1] is described as follows: Inhibition of Influenza B virus (B/Yokohama/UT2203/2005)) neuraminidase N294S mutant after 30 mins by fluorescence analysis. The essentials: (§1)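 Virus NA source was mixed with compound in 32.5 mM MES-NaOH pH 6.5 with 4 mM CaCl2 and preincubated 10 min at room temperature. Reaction ran 30 min at room temperature with 100 μM (final) 4-MU-NANA. Fluorescence was read at ex 360/em 460 nm, in triplicate. IC50 came from linear regression of residual activity against log concentration, using concentrations giving 10–90% residual activity.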

Experiment [2] in a line: Inhibition of Influenza B virus (B/Yokohama/UT3318/2005)) neuraminidase N294S mutant after 30 mins by fluorescence analysis. The essentials:
as §1

Take `CO[C@@H]([C@@H]1OC(C(=O)O)=C[C@H](NC(=N)N)[C@H]1NC(C)=O)[C@H](O)CO` [LANINAMIVIR]: the IC50 in experiment [1] worked out at 48.9 nM; in experiment [2], 30.2 nM.
Consider `CC(=O)N[C@H]1[C@H]([C@H](O)[C@H](O)CO)OC(C(=O)O)=C[C@@H]1NC(=N)N` [ZANAMIVIR], for which the IC50 came out at 33.6 nM in experiment [1] and 20 nM in experiment [2].

Values taken from ChEMBL document CHEMBL1629572 (Antimicrob Agents Chemother, 2009).
